Results published in BindingDB's records for doi:10.1021/jm950700s (Schering-Plough Research Institute, 1997).

Legend:
[1] = biological target: Potassium-transporting ATPase alpha chain 1/subunit beta (Oryctolagus cuniculus); assay: Inhibition of H+/K+ ATPase as reduced acid formation in rabbit gastric glands
[2] = biological target: Potassium-transporting ATPase (Sus scrofa, UniProt P19156); assay: Inhibition of purified H+/K+ ATPase at pH 7.4 as released inorganic phosphate from ATP using hog stomach gastric membrane vesicles
Potassium-transporting ATPase, sequence (P19156 whole entry, looked up): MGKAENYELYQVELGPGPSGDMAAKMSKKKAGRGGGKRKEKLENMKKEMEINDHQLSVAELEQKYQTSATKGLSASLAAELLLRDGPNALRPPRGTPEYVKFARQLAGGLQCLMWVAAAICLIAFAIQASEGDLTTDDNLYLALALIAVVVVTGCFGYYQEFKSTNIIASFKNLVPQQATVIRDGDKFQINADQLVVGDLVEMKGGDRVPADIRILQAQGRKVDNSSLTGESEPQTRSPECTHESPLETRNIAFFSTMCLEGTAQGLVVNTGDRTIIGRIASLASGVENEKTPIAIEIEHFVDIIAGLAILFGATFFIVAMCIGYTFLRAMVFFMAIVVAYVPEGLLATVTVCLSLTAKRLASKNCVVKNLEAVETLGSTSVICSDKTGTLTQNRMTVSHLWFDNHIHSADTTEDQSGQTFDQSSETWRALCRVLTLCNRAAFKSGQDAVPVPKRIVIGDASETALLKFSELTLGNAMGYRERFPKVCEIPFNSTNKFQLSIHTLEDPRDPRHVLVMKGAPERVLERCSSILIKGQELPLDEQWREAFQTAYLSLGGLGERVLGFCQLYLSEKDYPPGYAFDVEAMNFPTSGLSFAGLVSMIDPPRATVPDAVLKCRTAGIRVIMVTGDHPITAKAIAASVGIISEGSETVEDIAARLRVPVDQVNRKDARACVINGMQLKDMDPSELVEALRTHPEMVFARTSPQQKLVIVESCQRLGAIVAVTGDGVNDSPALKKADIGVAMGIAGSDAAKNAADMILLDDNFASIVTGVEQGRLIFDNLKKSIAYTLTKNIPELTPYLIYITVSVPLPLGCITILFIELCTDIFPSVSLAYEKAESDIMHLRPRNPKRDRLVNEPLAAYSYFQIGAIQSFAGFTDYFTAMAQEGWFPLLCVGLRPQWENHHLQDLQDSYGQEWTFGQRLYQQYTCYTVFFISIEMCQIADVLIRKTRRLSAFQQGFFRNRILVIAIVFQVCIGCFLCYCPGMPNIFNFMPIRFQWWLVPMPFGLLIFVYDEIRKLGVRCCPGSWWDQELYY
Summary of the method: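 Gastric membrane vesicles from hog stomach were prepared by differential and zonal density gradient centrifugation. Activity was read as inorganic phosphate released from ATP at pH 7.4. Protein was measured by the Bradford method against a gammaglobulin standard.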

| IC50 [1] [µM] | IC50 [2] [µM] | Compound |
| --- | --- | --- |
| 442 | 206 | Cc1nc2c(C/C=C/c3ccccc3)cccn2c1CC#N |
|  | 178 | Cc1nc2c(OCc3ccccc3)nccn2c1N |
